Measured values taken from ChEMBL document CHEMBL4428078, “Discovery of S3-Truncated, C-6 Heteroaryl Substituted Aminothiazine β-Site APP Cleaving Enzyme-1 (BACE1) Inhibitors” (J Med Chem, 2016).

Assays:
Rattus norvegicus [1] = test: In vivo inhibition of BACE1 in po dosed rat assessed as reduction in brain amyloid beta40 level measured after 5 hrs by ELISA relative to control
[2] = Metabolic stability in mouse liver microsomes assessed as compound remaining at 0.5 uM measured after 10 mins; assay type: ADME, Microsome; details: read-out: Stability
In short: (§1)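 Test compound at 0.5 µM incubated 10 min with mouse, rat or human liver microsomes. Read-out is percent of parent compound remaining.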

Rattus norvegicus [3] = test: In vivo inhibition of BACE1 in po dosed rat assessed as reduction in total amyloid beta level in brain measured after 5 hrs by ELISA relative to control
[4] = Plasma concentration in mouse at 30 mg/kg, po measured after 3 hrs; assay type: ADME, organism-based
In short: (§2)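 Young mice given a single oral dose of 30 mg/kg. Total brain and plasma drug levels were measured 3 h post-dose and the brain/plasma ratio derived.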

[5] = Metabolic stability in rat liver microsomes assessed as compound remaining at 0.5 uM measured after 10 mins; assay type: ADME, Microsome; details: read-out: Stability
In short: as §1

Beta-secretase 1 = Beta-secretase 1 (Homo sapiens, UniProt P56817); test: Inhibition of BACE1 in human H4 cells expressing swedish mutant APP751 assessed as reduction in amyloid beta level measured after 19 hrs; assay type: cell-based
Chain of Beta-secretase 1 (P56817 whole entry): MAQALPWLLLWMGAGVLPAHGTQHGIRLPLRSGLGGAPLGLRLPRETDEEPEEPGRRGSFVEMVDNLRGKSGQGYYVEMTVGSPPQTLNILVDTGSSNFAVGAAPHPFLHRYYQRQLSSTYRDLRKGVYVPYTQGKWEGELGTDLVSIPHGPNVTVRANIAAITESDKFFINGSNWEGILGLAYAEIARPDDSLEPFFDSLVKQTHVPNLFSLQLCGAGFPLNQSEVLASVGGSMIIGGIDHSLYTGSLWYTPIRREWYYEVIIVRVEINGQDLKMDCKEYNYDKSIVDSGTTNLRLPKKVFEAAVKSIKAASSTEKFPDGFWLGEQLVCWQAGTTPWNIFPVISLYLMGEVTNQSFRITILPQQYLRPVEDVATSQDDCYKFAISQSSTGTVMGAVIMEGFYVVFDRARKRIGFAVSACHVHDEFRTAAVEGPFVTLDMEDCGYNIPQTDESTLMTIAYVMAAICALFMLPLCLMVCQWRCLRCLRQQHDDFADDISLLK

Rattus norvegicus [6] = test: In vivo inhibition of BACE1 in po dosed rat assessed as reduction in brain amyloid beta42 level measured after 5 hrs by ELISA relative to control
[7] = Drug uptake in mouse brain at 30 mg/kg, po measured after 3 hrs; assay type: ADME, organism-based; details: read-out: Drug uptake
In short: as §2

[8] = Ratio of drug level in brain to plasma of mouse at 30 mg/kg, po measured at 3 hrs post dose; assay type: ADME, organism-based; details: read-out: BPR
In short: as §2

[9] = Metabolic stability in human liver microsomes assessed as compound remaining at 0.5 uM measured after 10 mins; assay type: ADME, Microsome; details: read-out: Stability
In short: as §1

Mus musculus = test: In vivo inhibition of BACE1 in mouse assessed as reduction in brain amyloid beta level at 30 mg/kg, po measured after 3 hrs by ELISA relative to control; assay type: functional
In short: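 Young mice dosed orally at 30 mg/kg. Brain Aβ was measured 3 h post-dose and expressed as percent reduction.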

Row | SMILES | inhibition (Rattus norvegicus [1]) | remaining at 10 min, 0.5 µM [2] [%] | inhibition (Rattus norvegicus [3]) | concentration at 3 h [4] [µM] | remaining at 10 min, 0.5 µM [5] [%] | IC50 (Beta-secretase 1) [nM] | inhibition (Rattus norvegicus [6]) | concentration at 3 h [7] [µM] | Kp at 3 h [8] | remaining at 10 min, 0.5 µM [9] [%] | inhibition in vivo at 30 mg/kg (Mus musculus) [%]
1 | Cc1noc(C)c1[C@@H]1C[C@@](C)(c2ccc(F)cc2F)N=C(N)S1 | Dose-dependent effect | 72 | Dose-dependent effect | 4.8 | 78 | 150 | Dose-dependent effect | 3.6 | 0.75 | 24 | 62
2 | CCc1noc(C)c1[C@@H]1C[C@@](C)(c2ccc(F)cc2F)N=C(N)S1 | – | 41 | – | – | 59 | 250 | – | – | – | 21 | –
3 | Cc1onc(-c2cccnc2)c1[C@@H]1C[C@@](C)(c2ccc(F)cc2F)N=C(N)S1 | – | 6 | – | – | 5 | 180 | – | – | – | 17 | –
4 | Cc1noc(C)c1[C@@H]1C[C@@](C)(c2cc(-c3cncnc3)c(F)cc2F)N=C(N)S1 | – | – | – | 7.4 | – | – | – | 0.58 | 0.08 | – | –
